The source of these data is ChEMBL document CHEMBL2321868, “The discovery of novel potent trans-3,4-disubstituted pyrrolidine inhibitors of the human aspartic protease renin from in silico three-dimensional (3D) pharmacophore searches” (J Med Chem, 2013).

Assay [1] deals with Rattus norvegicus. Description: Antihypertensive activity in double transgenic rat overexpressing human renin and human angiotensinogen assessed as reduction in mean arterial pressure at 6 mg/kg, po. The format is functional, Artery. The essentials: (§1)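 Double-transgenic rats overexpressing human renin and human angiotensinogen, with telemetry. Each received a single oral dose of 6 or 30 mg/kg. The read-out was mean arterial pressure, reported as the peak change from dosing.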

Assay [2] has as its system Rattus norvegicus. The assay is described as follows: Antihypertensive activity in double transgenic rat overexpressing human renin and human angiotensinogen assessed as reduction in mean arterial pressure at 30 mg/kg, po. The format is functional, Artery. The method, boiled down:
as §1

In the next assay the target is T1, Cathepsin E (Homo sapiens, UniProt P14091).
T1 sequence (P14091 whole entry): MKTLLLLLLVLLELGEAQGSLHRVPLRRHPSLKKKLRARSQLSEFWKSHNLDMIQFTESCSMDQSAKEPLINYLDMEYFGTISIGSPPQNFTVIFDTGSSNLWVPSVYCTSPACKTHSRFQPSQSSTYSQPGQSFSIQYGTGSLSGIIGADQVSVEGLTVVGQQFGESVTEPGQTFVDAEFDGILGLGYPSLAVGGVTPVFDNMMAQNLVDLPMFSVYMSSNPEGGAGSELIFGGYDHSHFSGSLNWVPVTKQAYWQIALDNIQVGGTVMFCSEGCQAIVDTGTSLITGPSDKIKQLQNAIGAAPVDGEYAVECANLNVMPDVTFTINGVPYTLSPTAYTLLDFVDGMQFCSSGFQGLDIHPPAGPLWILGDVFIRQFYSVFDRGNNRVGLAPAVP
The assay is described as follows: Inhibition of human recombinant cathepsin-E expressed in Escherichia coli using Ac- E-D(EDANS)-KPILFFRLG-K(Dabcyl)-E-Amid as substrate incubated for 1 hr prior to substrate addition measured after 1 hr by FRET-based enzymatic assay.

Assay [3] deals with T2, Adrenergic receptor alpha-1 (Homo sapiens, UniProt P35348+P25100+P35368).
T2 sequence (P35348 whole entry): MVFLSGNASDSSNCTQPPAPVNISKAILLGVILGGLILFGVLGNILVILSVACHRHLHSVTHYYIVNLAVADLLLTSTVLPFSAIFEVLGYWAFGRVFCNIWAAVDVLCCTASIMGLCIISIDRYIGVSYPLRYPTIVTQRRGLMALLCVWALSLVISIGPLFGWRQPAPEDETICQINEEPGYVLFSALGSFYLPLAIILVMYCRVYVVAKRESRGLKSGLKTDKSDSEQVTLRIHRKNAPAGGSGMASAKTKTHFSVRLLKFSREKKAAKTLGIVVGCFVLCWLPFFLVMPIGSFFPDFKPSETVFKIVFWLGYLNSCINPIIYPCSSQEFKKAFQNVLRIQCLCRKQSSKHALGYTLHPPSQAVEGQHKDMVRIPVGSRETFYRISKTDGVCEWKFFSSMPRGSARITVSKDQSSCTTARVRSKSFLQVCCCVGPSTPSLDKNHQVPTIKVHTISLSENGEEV
T2 sequence (P25100 whole entry): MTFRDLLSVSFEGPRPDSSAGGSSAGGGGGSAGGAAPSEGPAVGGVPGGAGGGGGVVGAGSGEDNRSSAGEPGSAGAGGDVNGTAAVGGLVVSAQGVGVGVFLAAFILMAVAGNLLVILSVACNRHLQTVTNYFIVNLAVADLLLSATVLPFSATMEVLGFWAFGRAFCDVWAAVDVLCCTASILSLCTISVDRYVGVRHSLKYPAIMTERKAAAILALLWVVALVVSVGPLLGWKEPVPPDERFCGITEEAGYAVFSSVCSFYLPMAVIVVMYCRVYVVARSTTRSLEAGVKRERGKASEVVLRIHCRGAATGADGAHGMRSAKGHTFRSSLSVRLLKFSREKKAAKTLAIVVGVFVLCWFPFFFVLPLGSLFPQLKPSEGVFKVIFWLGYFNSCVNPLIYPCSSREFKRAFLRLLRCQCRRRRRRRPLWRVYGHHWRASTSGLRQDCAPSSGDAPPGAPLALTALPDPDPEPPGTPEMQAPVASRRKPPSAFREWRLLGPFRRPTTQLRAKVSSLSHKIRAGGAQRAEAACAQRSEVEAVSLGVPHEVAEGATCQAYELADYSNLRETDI
T2 sequence (P35368 whole entry): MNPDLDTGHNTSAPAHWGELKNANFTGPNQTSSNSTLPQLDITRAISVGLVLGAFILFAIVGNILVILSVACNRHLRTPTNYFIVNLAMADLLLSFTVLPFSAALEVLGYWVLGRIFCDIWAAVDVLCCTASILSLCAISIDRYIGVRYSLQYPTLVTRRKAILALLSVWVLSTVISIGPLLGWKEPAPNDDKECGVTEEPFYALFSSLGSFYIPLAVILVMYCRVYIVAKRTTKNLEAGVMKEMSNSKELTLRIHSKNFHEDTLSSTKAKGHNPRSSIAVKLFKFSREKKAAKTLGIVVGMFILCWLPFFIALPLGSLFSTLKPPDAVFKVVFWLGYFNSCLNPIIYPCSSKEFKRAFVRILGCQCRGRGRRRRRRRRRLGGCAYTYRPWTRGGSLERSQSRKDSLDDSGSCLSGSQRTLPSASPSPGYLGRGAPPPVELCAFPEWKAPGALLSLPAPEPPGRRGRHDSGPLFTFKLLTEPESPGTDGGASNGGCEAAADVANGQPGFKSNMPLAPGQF
The assay is described as follows: Inhibition of alpha-1 adrenoceptor (unknown origin).

The target of another assay is Beta-secretase 1 (Homo sapiens, UniProt P56817). Description: Inhibition of human recombinant BACE-1 expressed in baculovirus-infected insect sf9 cells using RE( EDANS)-EVNLDAEF-K(DABSYL)-R as substrate incubated for 1 hr prior to substrate addition measured after 1 hr by FRET-based enzymatic assay.
Another assay has as its target T3, Renin (Homo sapiens, UniProt P00797).
T3 sequence (P00797 whole entry): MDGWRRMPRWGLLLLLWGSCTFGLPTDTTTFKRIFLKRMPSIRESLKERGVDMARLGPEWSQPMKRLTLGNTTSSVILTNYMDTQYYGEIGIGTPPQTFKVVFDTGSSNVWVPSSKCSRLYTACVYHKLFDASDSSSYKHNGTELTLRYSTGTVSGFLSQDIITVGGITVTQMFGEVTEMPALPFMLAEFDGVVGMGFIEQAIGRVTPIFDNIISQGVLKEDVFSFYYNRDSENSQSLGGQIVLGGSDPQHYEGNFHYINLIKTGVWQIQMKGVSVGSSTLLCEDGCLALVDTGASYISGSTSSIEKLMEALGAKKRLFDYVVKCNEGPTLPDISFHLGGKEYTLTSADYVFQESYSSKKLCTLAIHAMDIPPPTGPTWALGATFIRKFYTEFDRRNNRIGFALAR
Description: Inhibition of human recombinant renin expressed in CHO cells using RE(EDANS)IHPFHLVIHTK(Dabcyl)R as substrate incubated for 1 hr prior to substrate addition measured after 2 hrs by FRET-based enzymatic assay.

The target of another assay is Cathepsin D (Homo sapiens, UniProt P07339). The assay is described as follows: Inhibition of human recombinant cathepsin-D expressed in baculovirus-infected insect sf9 cells using Ac- E-D(EDANS)-KPILFFRLG-K(Dabcyl)-E-Amid as substrate incubated for 1 hr prior to substrate addition measured after 1 hr by FRET-based enzymatic assay.
The target of assay [4] is 5-hydroxytryptamine receptor 2A (Homo sapiens, UniProt P28223). The assay is described as follows: Inhibition of 5-HT2A (unknown origin).
Sequence of 5-hydroxytryptamine receptor 2A (P28223 whole entry): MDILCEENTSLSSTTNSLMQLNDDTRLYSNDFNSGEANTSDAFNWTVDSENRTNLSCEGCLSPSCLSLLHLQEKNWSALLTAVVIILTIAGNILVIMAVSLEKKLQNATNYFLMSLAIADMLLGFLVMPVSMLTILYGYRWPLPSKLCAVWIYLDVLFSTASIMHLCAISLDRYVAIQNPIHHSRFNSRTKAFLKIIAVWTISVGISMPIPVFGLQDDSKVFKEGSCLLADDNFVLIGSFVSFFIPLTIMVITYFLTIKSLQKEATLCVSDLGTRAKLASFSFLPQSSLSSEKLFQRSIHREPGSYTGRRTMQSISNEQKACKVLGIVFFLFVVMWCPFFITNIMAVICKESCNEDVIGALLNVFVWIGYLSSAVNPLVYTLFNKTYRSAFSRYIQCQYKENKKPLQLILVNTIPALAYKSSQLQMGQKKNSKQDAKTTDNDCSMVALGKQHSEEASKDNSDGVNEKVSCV

Sequence of Beta-secretase 1 (P56817 whole entry): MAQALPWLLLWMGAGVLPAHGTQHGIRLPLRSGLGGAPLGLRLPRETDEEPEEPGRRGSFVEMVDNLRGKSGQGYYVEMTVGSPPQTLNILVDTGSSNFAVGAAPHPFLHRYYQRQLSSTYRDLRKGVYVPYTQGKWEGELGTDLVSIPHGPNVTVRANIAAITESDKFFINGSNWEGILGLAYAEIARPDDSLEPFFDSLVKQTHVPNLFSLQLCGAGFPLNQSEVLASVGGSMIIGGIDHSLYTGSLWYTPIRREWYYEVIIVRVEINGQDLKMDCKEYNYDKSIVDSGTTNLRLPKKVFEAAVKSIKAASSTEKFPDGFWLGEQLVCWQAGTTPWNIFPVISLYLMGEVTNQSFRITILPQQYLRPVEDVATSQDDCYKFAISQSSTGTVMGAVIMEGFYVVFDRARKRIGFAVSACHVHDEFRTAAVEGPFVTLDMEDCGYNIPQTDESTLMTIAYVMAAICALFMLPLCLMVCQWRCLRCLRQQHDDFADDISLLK
Sequence of Cathepsin D (P07339 65-162 limits assumed): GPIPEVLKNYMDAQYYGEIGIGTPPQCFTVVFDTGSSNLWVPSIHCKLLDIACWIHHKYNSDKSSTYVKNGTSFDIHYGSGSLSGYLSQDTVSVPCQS
Sequence of Cathepsin D (P07339 169-412 limits assumed): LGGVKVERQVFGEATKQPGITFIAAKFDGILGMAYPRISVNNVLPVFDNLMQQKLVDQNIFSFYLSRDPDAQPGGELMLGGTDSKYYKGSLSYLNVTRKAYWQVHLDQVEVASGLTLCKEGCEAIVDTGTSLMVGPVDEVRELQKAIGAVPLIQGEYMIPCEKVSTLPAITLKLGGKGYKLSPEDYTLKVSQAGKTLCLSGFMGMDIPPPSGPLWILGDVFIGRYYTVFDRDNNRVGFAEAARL

In the case of `COCCCOc1cc(C(=O)N(C[C@@H]2CNC[C@H]2Cc2ccccc2)C(C)C)ccc1OC.Cl`, the figures for the Activity with Rattus norvegicus [1] and with Rattus norvegicus [2] were 15 mmHg and 35 mmHg, respectively. In addition, the IC50 (commonly the concentration that gives 50% inhibition) is greater than 30000 nM on Cathepsin E; greater than 1000 nM in assay [3]; greater than 30000 nM on Beta-secretase 1; 170 nM on Renin; greater than 30000 nM on Cathepsin D; greater than 1000 nM in assay [4].
